Experimental findings from ChEMBL document CHEMBL1132383, “Cardioselective antiischemic ATP-sensitive potassium channel (K(ATP)) openers. 6. Effect of modifications at C6 of benzopyranyl cyanoguanidines” (J Med Chem, 1999) are described below.

Assay type in all cases: functional
The nature of test [1]: Ratio of Antiischemic potency to vasorelaxant potency. The essentials: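 Selectivity is calculated as the EC25 for lengthening time to contracture in globally ischemic isolated rat hearts divided by the IC50 for relaxing methoxamine-contracted rat aorta.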
The species entered for test [2] is Rattus norvegicus. The experiment in a line: Antiischemic potency by measurement of increase in time to contracture in globally ischemic isolated perfused rat hearts. Put shortly: (§1)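 Isolated rat hearts, perfused and then subjected to global ischemia. Activity is read as the lengthening of time to onset of ischemic contracture. Compounds were first tested at 10 μM. EC25 for increasing time to contracture was then determined.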

For test [3], the species on record is Rattus norvegicus. The test is described as follows: In vitro relaxation of rat aorta precontracted with methoxamine. Put shortly: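 Rat aortic rings precontracted with methoxamine. IC50 is the concentration giving relaxation, reported as the mean of n = 4 or more.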
The species named for test [4] is Rattus norvegicus. The test is described as follows: Antiischemic potency by measurement of increase in time to contracture in globally ischemic isolated perfused rat hearts at 1 uM. The essentials:
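Isolated perfused rat hearts under global ischemia, compound present at 1 μM. Cardioprotection is read as the increase in time to onset of ischemic contracture.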

For test [5], the species on record is Rattus norvegicus. The experiment in a line: Antiischemic potency by measurement of increase in time to contracture in globally ischemic isolated perfused rat hearts. Put shortly:
as §1

Structures are written as SMILES.

For the compound `CC1(C)Oc2ccc(C#N)cc2[C@@H](/N=C(\NC#N)Nc2ccc(Cl)cc2)[C@@H]1O`, the Ratio in test [1] was determined as 1.4. Besides, in the test listed under Rattus norvegicus [2], the EC25 was 2500 nM.

Compound `CC1(C)Oc2ccc(S(=O)(=O)N3CCCCCC3)cc2[C@@H](/N=C(\NC#N)Nc2ccc(Cl)cc2)[C@@H]1O` showed an EC25 in the test filed under Rattus norvegicus [2] of 600 nM.

Consider `CC1(C)Oc2ccc(C(=O)Cc3ccccc3)cc2[C@@H](/N=C(\NC#N)Nc2ccc(Cl)cc2)[C@@H]1O`, for which the Ratio in test [1] is 0.06. In the test listed under Rattus norvegicus [2], this compound had a concentration for an effect of 25% (EC25) of 400 nM. For the same compound, in the test listed under Rattus norvegicus [3], the half-maximal inhibitory concentration (IC50) came to 6800 nM.

On to `CC1(C)Oc2ccc(S(=O)(=O)N3CCCCC3)cc2[C@@H](/N=C(\NC#N)Nc2ccc(Cl)cc2)[C@@H]1O`, for which the Ratio in test [1] was 0.14. The compound further displayed a 25% effect concentration (EC25) in the test listed under Rattus norvegicus [2] of 270 nM. The IC50 in the test listed under Rattus norvegicus [3] was found to be 1900 nM.

As for `CC1(C)Oc2ccc(C(=O)c3ccccc3)cc2[C@@H](/N=C(\NC#N)Nc2ccc(Cl)cc2)[C@@H]1O`, the Ratio in test [1] stood at 0.13. Moreover, the EC25 in the test listed under Rattus norvegicus [2] turned out to be 900 nM. This compound also yielded a half-maximal inhibitory concentration (IC50) in the test listed under Rattus norvegicus [3] of 7100 nM.

On to `CC1(C)Oc2ccc(S(=O)(=O)c3ccccc3)cc2[C@@H](/N=C(\NC#N)Nc2ccc(Cl)cc2)[C@@H]1O`, for which the Ratio in test [1] turned out to be 1.6. This compound also returned a 25% effect concentration (EC25) in the test filed under Rattus norvegicus [2] of 800 nM. Moreover, inhibition in the test filed under Rattus norvegicus [3] was half-maximal at 500 nM (IC50).

Turning to `CCN(CC)S(=O)(=O)c1ccc2c(c1)[C@@H](/N=C(\NC#N)Nc1ccc(Cl)cc1)[C@H](O)C(C)(C)O2`, the Ratio in test [1] is 0.27. In addition, in the test filed under Rattus norvegicus [2], the EC25 stood at 300 nM. The IC50 in the test listed under Rattus norvegicus [3] worked out at 1100 nM.

Consider `CC1CC(C)CN(S(=O)(=O)c2ccc3c(c2)[C@@H](/N=C(\NC#N)Nc2ccc(Cl)cc2)[C@H](O)C(C)(C)O3)C1` (some centres undefined), for which the Ratio in test [1] is 0.007. For the same compound, in the test listed under Rattus norvegicus [2], the 25% effect concentration (EC25) is 230 nM. The compound also came in with an IC50 in the test listed under Rattus norvegicus [3] of 32100 nM.

As to `CC1(C)Oc2ccc(S(=O)(=O)NC3CCCCC3)cc2[C@@H](/N=C(\NC#N)Nc2ccc(Cl)cc2)[C@@H]1O`, the Ratio in test [1] was determined as 0.19. In the test listed under Rattus norvegicus [2], this compound came in with a concentration for an effect of 25% (EC25) of 2200 nM. In the test filed under Rattus norvegicus [3], this compound returned a 50% inhibitory concentration (IC50) of 11700 nM.

Turning to `CC1(C)Oc2ccc(Cc3ccccc3)cc2[C@@H](/N=C(\NC#N)Nc2ccc(Cl)cc2)[C@@H]1O`, in test [1], the Ratio worked out at 1.1. For the same compound, the EC25 in the test listed under Rattus norvegicus [2] stood at 11100 nM. The compound also had an IC50 in the test filed under Rattus norvegicus [3] of 10000 nM.

`CC1(C)Oc2ccc(S(=O)(=O)Nc3ccccc3)cc2[C@@H](/N=C(\NC#N)Nc2ccc(Cl)cc2)[C@@H]1O`: in test [1], the Ratio was 0.6. Also, the 25% effect concentration (EC25) in the test filed under Rattus norvegicus [2] stood at 1900 nM. In addition, the 50% inhibitory concentration (IC50) in the test filed under Rattus norvegicus [3] was found to be 3300 nM.

Take `CC(C)CN(CC(C)C)S(=O)(=O)c1ccc2c(c1)[C@@H](/N=C(\NC#N)Nc1ccc(Cl)cc1)[C@H](O)C(C)(C)O2`: the Ratio in test [1] was found to be 0.004. This compound returned a 25% effect concentration (EC25) in the test filed under Rattus norvegicus [2] of 40 nM. In the test filed under Rattus norvegicus [3], this compound had a 50% inhibitory concentration (IC50) of 9400 nM.

The compound `CC1CCN(S(=O)(=O)c2ccc3c(c2)[C@@H](/N=C(\NC#N)Nc2ccc(Cl)cc2)[C@H](O)C(C)(C)O3)CC1` yielded a concentration for an effect of 25% (EC25) in the test filed under Rattus norvegicus [2] of 650 nM.

`CC1(C)Oc2ccc(C#N)cc2[C@@H](N2CCCC2=O)[C@@H]1O` [CROMAKALIM]: the Ratio in test [1] was determined as 278. In the test listed under Rattus norvegicus [2], this compound yielded a concentration for an effect of 25% (EC25) of 8900 nM.

The compound `CC(C)CN(C)S(=O)(=O)c1ccc2c(c1)[C@@H](/N=C(\NC#N)Nc1ccc(Cl)cc1)[C@H](O)C(C)(C)O2` registered an EC25 in the test filed under Rattus norvegicus [2] of 250 nM.

For `CC(C)N(C(C)C)S(=O)(=O)c1ccc2c(c1)[C@@H](/N=C(\NC#N)Nc1ccc(Cl)cc1)[C@H](O)C(C)(C)O2`, the concentration for an effect of 25% (EC25) in the test listed under Rattus norvegicus [2] turned out to be 240 nM.

`CC1(C)Oc2ccc(C#N)cc2[C@H](N(Cc2ncc[nH]2)c2ccc(Cl)cc2)[C@H]1O` [BMS-191095]: the Ratio in test [1] was < 0.05. In addition, the 25% effect concentration (EC25) in the test filed under Rattus norvegicus [2] amounted to 1400 nM. The IC50 in the test listed under Rattus norvegicus [3] is > 30000 nM.

For the compound `CC1(C)Oc2ccc(C(=O)Nc3ccccc3)cc2[C@@H](/N=C(\NC#N)Nc2ccc(Cl)cc2)[C@@H]1O`, the 25% effect concentration (EC25) in the test listed under Rattus norvegicus [2] is >10000 nM. Moreover, the half-inhibitory concentration (IC50) in the test listed under Rattus norvegicus [3] was > 100000 nM.

Regarding `COP(=O)(c1ccccc1)c1ccc2c(c1)[C@@H](/N=C(\NC#N)Nc1ccc(Cl)cc1)[C@H](O)C(C)(C)O2` (some centres undefined), the Ratio in test [1] was 0.05. This compound also registered a 25% effect concentration (EC25) in the test listed under Rattus norvegicus [2] of 2400 nM. Besides, inhibition in the test filed under Rattus norvegicus [3] was half-maximal at 44100 nM (IC50).

`C=C(c1ccccc1)c1ccc2c(c1)[C@@H](/N=C(\NC#N)Nc1ccc(Cl)cc1)[C@H](O)C(C)(C)O2` returned an Activity in the test listed under Rattus norvegicus [4] of 3%. In the test filed under Rattus norvegicus [3], this compound showed a half-maximal inhibitory concentration (IC50) of 10700 nM.

`CC1(C)Oc2ccc(S(=O)(=O)N3CCOCC3)cc2[C@@H](/N=C(\NC#N)Nc2ccc(Cl)cc2)[C@@H]1O`: the Ratio in test [1] is 0.32. The 25% effect concentration (EC25) in the test listed under Rattus norvegicus [2] worked out at 1000 nM. Moreover, the IC50 in the test listed under Rattus norvegicus [3] turned out to be 3100 nM.

For the compound `C[C@@H]1CCC[C@H](C)N1S(=O)(=O)c1ccc2c(c1)[C@@H](/N=C(\NC#N)Nc1ccc(Cl)cc1)[C@H](O)C(C)(C)O2`, the Ratio in test [1] was 0.68. In the test listed under Rattus norvegicus [2], this compound came in with an EC25 of 340 nM. In the test filed under Rattus norvegicus [3], the half-inhibitory concentration (IC50) amounted to 500 nM.

On to `CC1(C)Oc2ccc(S(=O)(=O)N3CCCC3)cc2[C@@H](/N=C(\NC#N)Nc2ccc(Cl)cc2)[C@@H]1O`, for which, in the test listed under Rattus norvegicus [5], the EC25 was 330 nM.

As for `CC1(C)Oc2ccc(S(=O)(=O)N3CCCC(Cc4ccccc4)C3)cc2[C@@H](/N=C(\NC#N)Nc2ccc(Cl)cc2)[C@@H]1O` (some centres undefined), the 25% effect concentration (EC25) in the test listed under Rattus norvegicus [2] came out at 1100 nM.

In turn, `CCN(CC(F)(F)F)S(=O)(=O)c1ccc2c(c1)[C@@H](/N=C(\NC#N)Nc1ccc(Cl)cc1)[C@H](O)C(C)(C)O2` came in with an EC25 in the test filed under Rattus norvegicus [2] of 260 nM.

For `CC(C)(C)C(=O)c1ccc2c(c1)[C@@H](/N=C(\NC#N)Nc1ccc(Cl)cc1)[C@H](O)C(C)(C)O2`, the Ratio in test [1] was 0.33. This compound had an EC25 in the test listed under Rattus norvegicus [2] of 1800 nM. The same compound registered an IC50 in the test filed under Rattus norvegicus [3] of 5400 nM.

For the compound `CC1(C)Oc2ccc(S(N)(=O)=O)cc2[C@@H](/N=C(\NC#N)Nc2ccc(Cl)cc2)[C@@H]1O`, in the test listed under Rattus norvegicus [2], the concentration for an effect of 25% (EC25) was >10000 nM. The same compound gave a 50% inhibitory concentration (IC50) in the test filed under Rattus norvegicus [3] of 41300 nM.

Compound `CC1(C)Oc2ccc(S(=O)(=O)N3CCC(Cc4ccccc4)CC3)cc2[C@@H](/N=C(\NC#N)Nc2ccc(Cl)cc2)[C@@H]1O` gave an EC25 in the test filed under Rattus norvegicus [2] of 940 nM. Moreover, in the test listed under Rattus norvegicus [3], the half-maximal inhibitory concentration (IC50) is > 30000 nM.
